# This is a sample that favours compounds with a hit; in the whole collection about 2.7% have one here.
# bovine MsrA act = bovine MsrA enzyme activators, primary screen, biochemical, absorbance, HTS; AID 602163, 2012; purified bovine MsrA, absorbance read-out; 360,000 tested, 0.3% active; activation, % at 10.6 µM; in the data active means activation above about 7.5%;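 further: 0% = vehicle and 100% = reference activator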
# Rev-erbA mod = modulators of Rev-erb alpha DNA binding, primary screen, biochemical, FITC-DNA, fluorescence polarization, uHTS | activity, % at 10 µM | 370,000 tested, 0.79% active | AID 1259318, 2017 | Rev-erbα–FITC-DNA binding, 90 min;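 active means activity above about 14%, limit read from the data; passing the limit was not always enough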;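 further: 0% = DMSO wells with 35 nM protein and 100% = DMSO wells with 750 nM protein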
# ARFGAP1 inh = inhibitors of rat ARFGAP1 GAP activity, primary screen, biochemical, fluorescence polarization, GDP tracer; Arfgap1-stimulated ARF1 GTP hydrolysis, GDP FP detection; inhibition, % at 16.5 µM; 360,000 tested, 0.26% active; AID 651572, 2012;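 active means inhibition above a per-plate limit, mean inhibition of low control wells plus 3 SD, cut at about 25% in these data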;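 further: 0% = DMSO wells with enzyme and 100% = wells lacking Arfgap1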
# Target sequence (Q62848 1-136 limits assumed): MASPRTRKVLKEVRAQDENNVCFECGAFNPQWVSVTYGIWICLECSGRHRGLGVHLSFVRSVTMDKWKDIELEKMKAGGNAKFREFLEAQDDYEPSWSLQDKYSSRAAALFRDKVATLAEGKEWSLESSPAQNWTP
#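 system = rat Arfgap1 catalytic domain, aa 1-136 | technique = FP, GDP Alexa 633 tracer displaced from anti-GDP antibody, 620/688 nm | compound = one concentration, 16.5 µM, DMSO 1.26% | medium = HEPES-based buffer, pH 7.5 | timing = compound-enzyme preincubation 20 min, reaction 120 min, detection 60 min, 25 °C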
# MsrA inhibitor = bovine MsrA enzyme inhibitors, primary screen, biochemical, absorbance, HTS. Methionine sulfoxide reductase A (Bos taurus). purified bovine MsrA, absorbance read-out. inhibition, % at 15.5 µM. 360,000 tested, 0.75% active; in the data active means inhibition above about 4.5%;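 further: 0% = vehicle wells with enzyme and 100% = reference inhibitor wells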
# sPLA2-III inh = human group III sPLA2 inhibitors, primary screen, biochemical, QFRET, BODIPY PC-A2 liposome substrate. QFRET BODIPY PC-A2 liposome hydrolysis, fluorescence. inhibition, % at 12.2 µM. 370,000 tested, 0.56% active. AID 743126, 2013;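 active means inhibition above mean plus 3 SD of compounds lying within the high and low control bounds, cut at about 19% in these data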;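 further: 0% = median of test compound wells and 100% = no enzyme DMSO wells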
# ASAP1 inh = inhibitors of human ASAP1 ArfGAP activity, primary screen, biochemical, fluorescence polarization; Arf-GAP with SH3 domain, ANK repeat and PH domain-containing protein 1 (Homo sapiens), …; ASAP1-stimulated ARF1 GTP hydrolysis, GDP FP detection; inhibition, % at 16.5 µM; 360,000 tested, 0.19% active; AID 624377, 2012; in the data active means inhibition above about 25%;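 further: 0% = vehicle with enzyme and substrate and 100% = no enzyme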
# NR1D1 mod conf = modulators of Rev-erb alpha DNA binding, confirmation, biochemical, FITC-DNA, fluorescence polarization, single point. shares compounds with Rev-erbA mod. 90 min. activation, % at 25 µM. 3,000 tested, 61% active. AID 1259319, 2017;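 active means activation at or above a set limit, or at least 3 SD above the negative control mean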;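 further: 0% = 35 nM protein with DMSO and 100% = 750 nM protein high control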
# RORg counter = modulation of RORgamma DNA binding, dose response, counter-screen for Rev-erb alpha modulator project, biochemical, fluorescence polarization, FITC-DNA. 910 tested, 8% active. IC50, µM. purified RORgamma protein-FITC-DNA binding. AID 1259320, 2017. shares compounds with Rev-erbA mod;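 active means Compounds whose fitted half-maximal concentration for disrupting protein-DNA binding is below 10 micromolar; the record names Rev-erb in its text, so the target is in doubt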
# * marks the source's active call; other numbers are inactive results; i = inactive; . = no result shown.
SMILES,bovine MsrA act,Rev-erbA mod,ARFGAP1 inh,MsrA inhibitor,sPLA2-III inh,ASAP1 inh,NR1D1 mod conf,others
Nn1cnnc1N/N=C/c1cccc(Cl)c1Cl,5,7,-2,2,-2,5,.,
COc1ccc(C2CC(=O)C(c3ccc(C)cc3)=CN2Cc2ccccc2)cc1 (stereo not drawn),.,-5,-4,4,3,-3,.,
Cc1ccc2c(c1)C1CS(=O)(=O)N(C3CCCC3)C(=O)N1C2 (stereo not drawn),.,1,.,.,2,.,.,
COc1cc(/C=C2/SC(=S)N(CC(=O)O)C2=O)ccc1OC(=O)c1ccco1,-5,25*,3,3,-7,-8,2,
COc1ccc(-n2c(C)cc(/C=C3\C(=N)N4N=C(CC(=O)N5CCOCC5)SC4=NC3=O)c2C)c(OC)c1,-4,10,8,2,-30,-4,.,
CCNC(=O)Nc1ccc2c(c1)C(=O)N(C)[C@H]1CC[C@@H](CC(=O)OC)O[C@H]1CO2,.,-5,.,.,1,.,.,
COc1ccc2oc3cc(NCCN(C)C)ccc3c(=O)c2c1,-14,-5,-2,3,-7,9,.,
CC1(Cc2ccccc2OC(F)(F)F)C(=O)Nc2ccc(-c3ccsc3)cc21 (stereo not drawn),-2,72*,9,-1,-1,5,90*,RORg counter=i
N#Cc1ccc(C23CC4(C2)[C@H](CN(Cc2cccnc2)[C@@H]4c2ccccc2)C3c2ccccc2)cc1 (stereo partly drawn),-3,23*,-3,-1,-2,-3,29*,
CC(=C1N=C(c2ccccc2)OC1=O)c1cccs1,.,-12,16,0,0,7,.,
Nc1nc2cc3c(cc2cc1C(=O)NCc1cccnc1)OCO3,.,3,3,1,1,3,.,
COc1ccccc1NC(=O)Nc1nc(C(N)CC(C)C)cs1 (stereo not drawn),-1,7,9,0,2,-13,.,
O=C(Nc1nnc(-c2ccccc2Cl)s1)c1ccccc1F,-5,27*,1,2,-2,7,3,
COc1ccc(-n2c(C)cc(C(=O)COC(=O)c3cc(NC(=O)c4cccs4)c(OC)c(OC)c3)c2C)cc1,-2,32*,-6,-1,2,2,0,
CCCOc1ccc(/C=C/C(=O)N2CCN(C(=O)c3ccco3)CC2)cc1OC,-2,5,7,3,-2,-6,.,
Cc1cc(Br)ccc1NC(=O)c1sc2ncnc(N3CCN(c4ccccn4)CC3)c2c1C,-2,69*,1,-1,8,-3,8,
Cc1cc(NC(=O)c2cc(-c3ccccn3)nc3ccc(Br)cc23)no1,-9,18*,-11,0,3,10,22*,
COc1ccc(NS(=O)(=O)c2ccc(N3CCOCC3)c(N)c2)cc1,-2,-6,4,-1,4,1,.,
CNC[C@@H](O)c1ccc(O)c(O)c1,.,2,.,.,.,.,.,
COc1ccc(C(=O)Oc2cc3c4c(c2)C(C)=CC(C)(C)N4C(=O)C3=O)cc1OC,-6,2,4,0,16,6,.,
O=C(COC(=O)C12CC3CC(CC(C3)C1)C2)Nc1nc2c(F)c(F)c(F)cc2s1,-2,-1,-6,0,0,-11,.,
COc1ccccc1C(=O)COC(=O)c1cc(=O)[nH]c2ccccc12,-1,14,-1,1,6,1,.,
